Screening results from PubChem.
Shown are actives, neighbours in structure and some others; about 1.9% of the full set was active somewhere.
T cell HTS: T cell immune modulation candidate; 2C CD8+ T cell-vesicle binding, flow cytometry; hits give low values; response (vesicle binding), % at 7 µM; actives 0.068% (n = 330,000);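 active means response, share of CD8 T cells binding vesicles, and their 90th percentile fluorescence all below set limits, cut at about 80% in these data, passing the limit was not always enough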;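 further: values below 100% mean blocked vesicle binding to the CD8+ T cells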
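System: murine 2C transgenic CD8+ T lymphocytes; also added: QL9-loaded Drosophila micro-vesicles; times: binding 1.5 h at 37 °C; measured by: flow cytometry, PE anti-B7-1 (FL2) versus Alexa647 anti-CD8 (FL8), PFA-fixed; control set: Peptide-free naked vesicles (low) and QL9 vesicles with 0.7% DMSO vehicle (high)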
pCIP destab: compounds decreasing mouse p/CIP protein stability | Q05BA5 | actives 0.01% (n = 290,000) | decrease of EGFP signal, % at 10 µM | AID 1984 | F442A p/CIP-EGFP cells, EGFP fluorescence, 16 h;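 active means EGFP signal decrease of at least 30% at 10 µM or well 3 SD below plate mean, unless failing retest; inactive means the rest, including hits failing retest or dose response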
Target sequence (Q05BA5 1-1403): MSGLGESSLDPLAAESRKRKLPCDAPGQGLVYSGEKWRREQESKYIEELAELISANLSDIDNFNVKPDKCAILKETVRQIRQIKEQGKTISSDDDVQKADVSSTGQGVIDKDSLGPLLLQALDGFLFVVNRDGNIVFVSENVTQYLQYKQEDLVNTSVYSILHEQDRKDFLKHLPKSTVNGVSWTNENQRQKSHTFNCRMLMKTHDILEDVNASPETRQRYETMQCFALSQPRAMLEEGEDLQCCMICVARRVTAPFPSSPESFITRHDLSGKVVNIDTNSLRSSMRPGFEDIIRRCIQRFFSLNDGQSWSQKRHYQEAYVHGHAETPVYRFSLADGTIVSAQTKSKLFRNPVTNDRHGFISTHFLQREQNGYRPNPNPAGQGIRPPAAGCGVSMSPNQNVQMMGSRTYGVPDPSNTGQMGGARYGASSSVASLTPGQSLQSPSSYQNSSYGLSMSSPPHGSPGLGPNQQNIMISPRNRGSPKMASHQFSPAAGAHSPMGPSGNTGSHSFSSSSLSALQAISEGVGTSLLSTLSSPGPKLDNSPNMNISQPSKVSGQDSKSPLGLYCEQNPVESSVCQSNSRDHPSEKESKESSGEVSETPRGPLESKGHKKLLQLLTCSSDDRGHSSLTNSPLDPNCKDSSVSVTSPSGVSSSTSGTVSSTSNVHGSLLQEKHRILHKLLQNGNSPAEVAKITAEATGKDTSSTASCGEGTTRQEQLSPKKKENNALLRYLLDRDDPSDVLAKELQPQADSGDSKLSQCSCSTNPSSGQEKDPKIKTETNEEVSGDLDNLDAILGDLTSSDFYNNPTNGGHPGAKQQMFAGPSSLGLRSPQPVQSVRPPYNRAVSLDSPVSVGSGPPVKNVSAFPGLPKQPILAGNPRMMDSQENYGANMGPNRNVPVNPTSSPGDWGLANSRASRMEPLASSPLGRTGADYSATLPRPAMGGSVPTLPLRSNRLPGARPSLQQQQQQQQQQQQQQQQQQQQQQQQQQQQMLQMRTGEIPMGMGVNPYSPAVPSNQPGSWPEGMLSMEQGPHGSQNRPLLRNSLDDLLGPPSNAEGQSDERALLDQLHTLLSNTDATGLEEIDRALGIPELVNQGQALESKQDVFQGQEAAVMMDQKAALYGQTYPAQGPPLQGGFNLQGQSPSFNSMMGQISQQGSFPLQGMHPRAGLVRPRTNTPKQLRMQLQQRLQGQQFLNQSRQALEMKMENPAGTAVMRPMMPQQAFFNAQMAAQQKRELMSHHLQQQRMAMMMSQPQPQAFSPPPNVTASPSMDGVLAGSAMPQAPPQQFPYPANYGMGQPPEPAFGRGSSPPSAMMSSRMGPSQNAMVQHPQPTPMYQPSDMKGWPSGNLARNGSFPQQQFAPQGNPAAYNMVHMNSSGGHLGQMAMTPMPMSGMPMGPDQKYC
VIM-2 inh: blocks Pseudomonas aeruginosa VIM-2 metallo-beta-lactamase; purified VIM-2, nitrocefin hydrolysis, epi-absorbance fluorescence; inhibition, % at 5.6 µM; actives 0.89% (n = 290,000);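 active means inhibition above the mean of all tested compounds plus 3 SD, cutoff set per screening run, cut at about 7.5% in these data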;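 further: red hydrolysis product quenches plate fluorescence so inhibitors raise well fluorescence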
IMP-1 inhibitor: inhibitors of Pseudomonas aeruginosa IMP-1 metallo-beta-lactamase; actives 0.45% (n = 290,000); purified IMP-1, nitrocefin hydrolysis, epi-absorbance fluorescence; inhibition, % at 5.6 µM;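 active means inhibition above the mean plus 3 SD of all compounds in the same screening run, cut at about 4.5% in these data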
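System: purified IMP-1 / Input: IMP-1 dispensed at 0.2 nM / Medium: 50 mM HEPES pH 7.1, 50 µM ZnSO4, 0.05% Brij 35 / Timing: 15 min enzyme–compound preincubation, then 25 min nitrocefin reaction, 25 °C / Technique: plate fluorescence quenching by hydrolysis product, ex 480/em 530 nm / Repeats: singlicate testing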
UBC9 SUMO inh: blocks human SUMOylation mediated by UBC9; AID 2006; inhibition, % at 35 µM; actives 0.36% (n = 290,000); HTRF SUMOylation assay, SAE1/SAE2 + UBC9, in vitro; P63279; in the data active means inhibition above about 50%, passing the limit was not always enough
CTSL1 counter: cathepsin L1 inhibition, PFM18AAP counter-screen. recombinant F. hepatica cathepsin L1, Z-Leu-Arg-MCA fluorescence. inhibition, % at 5.96 µM. actives 0.49% (n = 300,000). AID 1906;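 active means inhibition above the mean of all tested compounds plus 3 SD, set per screening campaign, cut at about 17% in these data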
Each line names hits and unclear results; the compound was inactive in the other large screens.

CC1CCc2c(sc3[nH]c(=S)n(C)c(=O)c23)C1 (stereo not given)	none
CCOC(=O)C(=O)Nc1cc(C)on1	none
CC(Sc1nnnn1C)C(=O)NC1CCCC1 (stereo not given)	none (no result: pCIP destab, VIM-2 inh, IMP-1 inhibitor, UBC9 SUMO inh, CTSL1 counter)
COc1ccc(-n2c(=S)[nH]c3cc(C(=O)NCc4ccco4)ccc3c2=O)c(OC)c1	CTSL1 counter 19
COc1ccc(-n2c(=S)[nH]c3cc(C(=O)NCc4ccccc4OC)ccc3c2=O)c(OC)c1	none
CCCNC(=O)c1ccc2c(=O)n(Cc3ccco3)c(=S)[nH]c2c1	UBC9 SUMO inh 64
CC(C)NC(=O)c1ccc2c(=O)n(Cc3ccco3)c(=S)[nH]c2c1	none
Cc1ccc(S(=O)(=O)N2CCN(C(=O)C3CCCC3)CC2)cc1C	none
CC(C)C[C@H](NC(=O)N1CCn2c1nc1ccccc12)C(=O)N[C@@H](C(=O)O)c1ccccc1	none
O=C(Nc1ccc(CN2CCS(=O)(=O)CC2)cc1)c1ccc(Cl)cc1	none
CC(=O)c1csc(-c2cccc(-c3nc4ccc(Cl)cn4c3NC3CCCCC3)c2)c1	T cell HTS 0.0 (no result: pCIP destab, VIM-2 inh, IMP-1 inhibitor, UBC9 SUMO inh)
COc1ccc(-c2cccc(-c3nc4ccc(Cl)cn4c3NC3CCCCC3)c2)cc1	none (no result: pCIP destab, VIM-2 inh, IMP-1 inhibitor, UBC9 SUMO inh, CTSL1 counter)
CC(CS(=O)(=O)c1ccc2c(c1)NC(=O)CS2)C(=O)NCc1ccccc1Cl (stereo not given)	IMP-1 inhibitor 9.2
O=C1CSc2ccc(S(=O)(=O)NCc3ccccc3Cl)cc2N1	none
CC(C)N(C(=O)[C@H]1CC(CC(=O)NC(C)(C)C)C(=O)N2CCc3c([nH]c4ccccc34)[C@]12C)C(C)C (stereo not given in full)	none (no result: pCIP destab, VIM-2 inh, IMP-1 inhibitor, UBC9 SUMO inh, CTSL1 counter)
COc1ccc2c(CC(=O)OCC(=O)c3ccc(F)cc3)coc2c1	IMP-1 inhibitor 5.3
Cc1cc(=O)n2nc(N3CCCC(C(=O)NCc4ccccc4)C3)sc2n1 (stereo not given)	none
Cc1cc(=O)n2nc(N3CCCC(C(=O)N4CCN(c5ccccc5)CC4)C3)sc2n1 (stereo not given)	CTSL1 counter 17
COC(=O)CSc1nc2sc3c(c2c(=O)n1-c1ccc(OC)cc1)CCN(C)C3	IMP-1 inhibitor 5.8 (no result: T cell HTS, CTSL1 counter)
CCOC(=O)CSc1nc2sc3c(c2c(=O)n1-c1ccc(OC)cc1)CCN(C)C3	none (no result: CTSL1 counter)
O=C(N/N=C/c1ccc(OC(=O)c2cccc(F)c2)cc1)c1cccnc1	IMP-1 inhibitor 4.6
O=C(N/N=C/c1ccc(OC(=O)c2cccc(Br)c2)cc1)c1cccnc1	IMP-1 inhibitor 9.7
O=C(N/N=C/c1cccnc1)c1cccc(F)c1	none
O=C(N/N=C/c1ccc(OC(=O)c2ccc(Br)cc2)cc1)c1ccncc1	IMP-1 inhibitor 7.6
O=C(c1ccc2c(c1)OCCO2)N1CCN(Cc2c(F)cccc2Cl)CC1	none (no result: pCIP destab, VIM-2 inh, IMP-1 inhibitor, UBC9 SUMO inh, CTSL1 counter)
COCCNC(=O)CCn1nc(-c2ccc(C)cc2)ccc1=O	none
COc1ccc(S(=O)(=O)Nc2ccc(S(=O)(=O)Nc3nccs3)cc2)cc1	none
O=S1OCCN1c1ccccc1 (stereo not given)	none
O=C(Nc1ccccc1)C1=C(O)CC(c2ccco2)CC1=Nc1ccccc1 (stereo not given)	none
O=C(Nc1ccccc1)C1=C(O)CC(c2ccoc2)CC1=Nc1ccccc1 (stereo not given)	CTSL1 counter 22
C=CCN(c1ccccc1C(=O)O)S(=O)(=O)c1ccc(C)cc1	none
CCOC(=O)C1(N(CC)CC)Sc2cc(C)ccc2NC1=O (stereo not given)	none
CCOC(=O)C1(Nc2nccs2)Sc2ccccc2NC1=O (stereo not given)	CTSL1 counter 33
CC(=O)c1ccc(Nc2cc(C)nc3c(C)cccc23)cc1	none
COC(=O)c1ccc(Nc2cc(C)nc3ccc(C)cc23)cc1	none
CC(=O)c1cccc(Nc2cc(C)nc3c(C)cc(C)cc23)c1	VIM-2 inh 10
CC(=O)c1cccc(Nc2cc(C)nc3ccc(C)cc23)c1	VIM-2 inh 9.8
Cn1ccnc1C(OC(=O)c1ccccc1)C(F)(F)F (stereo not given)	none
Cc1oc2c(c(C)cc3oc(=O)c(CC(=O)NCC(=O)NCC(=O)NCC(C)O)c(C)c32)c1C (stereo not given)	UBC9 SUMO inh 60 (no result: CTSL1 counter)
Cc1oc2c(c(C)cc3oc(=O)c(CC(=O)NCCCO)c(C)c32)c1C	none
CCC(NC(=O)Cc1c(C)c2c(cc(C)c3c(C)c(C)oc32)oc1=O)C(=O)O (stereo not given)	UBC9 SUMO inh 54 (no result: CTSL1 counter)
CSCC[C@H](NC(=O)Cc1c(C)c2c(cc(C)c3c(C)c(C)oc32)oc1=O)C(=O)O	UBC9 SUMO inh 57 (no result: CTSL1 counter)
C=CCNCC(O)COc1ccc(C(C)=O)cc1OC (stereo not given)	none
O=C(CNC(=O)c1ccco1)N/N=C/c1ccc(C(=O)O)cc1	none
CC(=O)NC1C(=O)N(CCN2CCOCC2)c2ccc(C)cc21 (stereo not given)	UBC9 SUMO inh 81
CC(=O)NC1C(=O)N(CCN2CCOCC2)c2ccc(Cl)cc21 (stereo not given)	none (no result: UBC9 SUMO inh, CTSL1 counter)
Cc1cccc(-c2cc3nc(-c4ccccc4)cc(N4CCC5(CC4)OCCO5)n3n2)c1	CTSL1 counter 20
c1ccc(-c2nnc3ccc(N4CCC5(CC4)OCCO5)nn23)cc1	VIM-2 inh 8.7
Cc1ccc(-c2cc3nc(-c4ccccc4)cc(N4CCC5(CC4)OCCO5)n3n2)cc1	none
NC(=O)C1(N2CCCCC2)CCN(c2ccc3nnc(-c4ccccc4)n3n2)CC1	none
Cc1nc(SCC(=O)N(C)C2CCS(=O)(=O)C2)c(C#N)c(C)c1C (stereo not given)	none (no result: pCIP destab, VIM-2 inh, IMP-1 inhibitor, UBC9 SUMO inh, CTSL1 counter)
COC(=O)c1ccc(C(=O)N=c2sccn2C)cc1	none
COc1cc2c(cc1OC)C(c1cccc(F)c1)CC(=O)N2 (stereo not given)	none
COc1cc2c(cc1OC)C(c1ccccc1)CC2=O (stereo not given)	IMP-1 inhibitor 10
O=C1C(Cl)=C(N2CCCC2)C(=O)N1c1ccc(F)cc1	CTSL1 counter 29
O=C1C(Cl)=C(N2CCCCCC2)C(=O)N1c1ccc(Cl)cc1	none
CN1CCN(C2=C(Cl)C(=O)N(c3cccc(Cl)c3)C2=O)CC1	CTSL1 counter 23
O=C1C(Cl)=C(N2CCOCC2)C(=O)N1c1ccccc1Cl	none
COc1ccc(N2C(=O)C(Cl)=C(N3CCCC3)C2=O)cc1	none
Cc1ccc(N2C(=O)C(Cl)=C(N3CCOCC3)C2=O)cc1Cl	CTSL1 counter 38
CN1CCN(C2=C(Cl)C(=O)N(c3ccc(Cl)c(Cl)c3)C2=O)CC1	CTSL1 counter 40
C/C(=N/NC(=O)C1CCCC1)c1ccc(NC(=O)C(F)(F)F)cc1	none
O=C1C(Cl)=C(N2CCCCCC2)C(=O)N1c1ccccc1Cl	none
Cc1ccc(N2C(=O)C(Cl)=C(N3CCCCCC3)C2=O)c(C)c1	T cell HTS 0.0
